Where two headings read alike, the source gives them in different places. Marks after values point to notes of the source that are not given here.
Legend:
[1] = assay type: in vivo, human; settings: for Metabolic ratio of AUC0–inf, metabolite/belinostat / Metabolic ratio of Cmax, metabolite/belinostat: Cycle 1 Day −7, geometric mean (geometric SD)
[2] = Phase 1 safety: adverse events; assay type: in vivo, human
[3] = system: solid tumours or lymphomas; test: Tumour response by RECIST 1.1; assay type: in vivo, human
Method in brief: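 CT scans were done at baseline and every 2 cycles, with response per RECIST 1.1. Dosing was IV over 30 min on days 1–5 of 21-day cycles, at doses set by liver-function cohort and dose level, after a single 400 mg/m2 dose on Cycle 1 Day −7. Cohorts were defined by bilirubin and AST relative to ULN.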

[4] = cited from earlier work
[5] = cited from earlier work; remark: listed apart in the source
[6] = patients with hepatocellular carcinoma; cited from earlier work
[7] = combination with 13‐cis‐retinoic acid; cited from earlier work
[8] = Dose level 1, mild (n = 9), at least possibly related
[9] = Dose level 1, moderate (n = 6), at least possibly related
[10] = Dose level 1, normal (n = 14), at least possibly related
[11] = Dose level 1, severe (n = 9), at least possibly related
[12] = Dose level 2, mild (n = 14), at least possibly related
[13] = Dose level 2, moderate (n = 6), at least possibly related
[14] = Dose level 2, severe (n = 5), at least possibly related
[15] = mild liver dysfunction (n = 25)
[16] = severe liver dysfunction (n = 15)

O=C(/C=C/c1cccc(S(=O)(=O)Nc2ccccc2)c1)NO [Belinostat, belinostat]
Clearance as % of liver blood flow (extraction) ([1]; normal liver function, clearance 661 mL/min/m^2): 76% | Increase in half‐life from normal to severe ([1]; normal vs severe liver dysfunction cohort, not statistically significant): 33% | Patients with at least 1 grade ≥ 3 adverse event at least possibly related to study drug ([2]; All dose levels, all patients, n = 66): 14 (21.2) number (%) of patients | Patients with at least 1 grade ≥ 3 adverse event at least possibly related to study drug ([2]; All dose levels, mild dysfunction, n = 23): 4 (17.4) number (%) of patients | Patients with at least 1 grade ≥ 3 adverse event at least possibly related to study drug ([2]; All dose levels, moderate dysfunction, n = 12): 3 (25) number (%) of patients | Patients with at least 1 grade ≥ 3 adverse event at least possibly related to study drug ([2]; All dose levels, normal liver function, n = 14): 5 (35.7) number (%) of patients | Patients with at least 1 grade ≥ 3 adverse event at least possibly related to study drug ([2]; All dose levels, severe dysfunction, n = 17): 2 (11.8) number (%) of patients | Patients with at least 1 grade ≥ 3 adverse event at least possibly related to study drug ([2]; Dose level 1 (250 mg/m^2), severe dysfunction, n = 9): 1 (11.1) number (%) of patients | Patients with at least 1 grade ≥ 3 adverse event at least possibly related to study drug ([2]; Dose level 1 (500 mg/m^2), moderate dysfunction, n = 6): 1 (16.7) number (%) of patients | Patients with at least 1 grade ≥ 3 adverse event at least possibly related to study drug ([2]; Dose level 1 (750 mg/m^2), mild dysfunction, n = 9): 1 (11.1) number (%) of patients | Patients with at least 1 grade ≥ 3 adverse event at least possibly related to study drug ([2]; Dose level 1 (1000 mg/m^2), normal liver function, n = 14): 5 (35.7) number (%) of patients | Patients with at least 1 grade ≥ 3 adverse event at least possibly related to study drug ([2]; Dose level 1, all patients, n = 38): 8 (21.1) number (%) of patients | Anaemia, Grade 2 [2, 8]: 1 number of patients | Fatigue, Grade 2 [2, 8]: 1 number of patients | Fatigue, Grade 3 [2, 8]: 1 number of patients | Vomiting, Grade 2 [2, 8]: 1 number of patients | Anaemia, Grade 2 [2, 9]: 3 number of patients | Fatigue, Grade 2 [2, 9]: 1 number of patients | Lymphocyte count decreased, Grade 2 [2, 9]: 1 number of patients | Lymphocyte count decreased, Grade 3 [2, 9]: 1 number of patients | Anaemia, Grade 2 [2, 10]: 1 number of patients | Anaemia, Grade 3 [2, 10]: 1 number of patients | Fatigue, Grade 2 [2, 10]: 2 number of patients | Fatigue, Grade 3 [2, 10]: 1 number of patients | Lymphocyte count decreased, Grade 2 [2, 10]: 1 number of patients | Lymphocyte count decreased, Grade 3 [2, 10]: 3 number of patients | Nausea, Grade 2 [2, 10]: 3 number of patients | Vomiting, Grade 2 [2, 10]: 1 number of patients | Fatigue, Grade 2 [2, 11]: 1 number of patients | Vomiting, Grade 2 [2, 11]: 1 number of patients | Lung infection, Grade 5 ([2]; Dose level 1, severe (n = 9), possibly related): 1 number of patients | Patients with at least 1 grade ≥ 3 adverse event at least possibly related to study drug ([2]; Dose level 2 (350 mg/m^2), severe dysfunction, n = 8): 1 (12.5) number (%) of patients | Patients with at least 1 grade ≥ 3 adverse event at least possibly related to study drug ([2]; Dose level 2 (750 mg/m^2), moderate dysfunction, n = 6): 2 (33.3) number (%) of patients | Patients with at least 1 grade ≥ 3 adverse event at least possibly related to study drug ([2]; Dose level 2 (1000 mg/m^2), mild dysfunction, n = 14): 3 (21.4) number (%) of patients | Patients with at least 1 grade ≥ 3 adverse event at least possibly related to study drug ([2]; Dose level 2, all patients, n = 28): 6 (21.4) number (%) of patients | Anaemia, Grade 2 [2, 12]: 3 number of patients | Fatigue, Grade 2 [2, 12]: 2 number of patients | Fatigue, Grade 3 [2, 12]: 2 number of patients | Lymphocyte count decreased, Grade 2 [2, 12]: 4 number of patients | Nausea, Grade 2 [2, 12]: 3 number of patients | Vomiting, Grade 2 [2, 12]: 1 number of patients | Vomiting, Grade 3 [2, 12]: 1 number of patients | Anaemia, Grade 2 [2, 13]: 1 number of patients | Bilirubin increased, Grade 2 [2, 13]: 1 number of patients | Bilirubin increased, Grade 3 [2, 13]: 2 number of patients | Fatigue, Grade 2 [2, 13]: 1 number of patients | Fatigue, Grade 3 [2, 13]: 2 number of patients | Anaemia, Grade 2 [2, 14]: 1 number of patients | Lymphocyte count decreased, Grade 2 [2, 14]: 2 number of patients | Grade 2 or greater anaemia attributed to the study drug ([2]; all treated patients): 17.1% | Grade 2 or greater fatigue attributed to the study drug ([2]; all treated patients): 21.9% | Grade 2 or greater lymphopenia attributed to the study drug ([2]; all treated patients): 18.8% | Patients with grade ≥ 3 toxicity ([2]; mild cohort (4/23)): 17.4% | DLTs ([2]; mild cohort, DL 2 (1000 mg/m^2), 6 evaluable patients): no DLTs | Patients with grade ≥ 3 toxicity ([2]; moderate cohort (3/12)): 25% | DLTs ([2]; moderate cohort, DL 2 (750 mg/m^2), 3 evaluable patients): no DLTs | Patients with a grade ≥ 3 AE ([2]; normal cohort (5/14)): 35.7% | MTD ([2]; patients with mild dysfunction, same as recommended phase 2 dose): 1000 mg/m^2/day | DLTs ([2]; severe cohort, DL 1 (250 mg/m^2), 6 evaluable patients, grade 5 lung infection): 1 | Complete or partial responses ([3]; any of the 4 cohorts): No complete or partial responses | Patients with stable disease ([3]; of 47 patients evaluable for response): 28% | Patients with stable disease ([3]; of 47 patients evaluable for response, after the first 2 cycles): 13 patients | Patients with stable disease ([3]; on DL 1): 11 patients | Patients with stable disease ([3]; on DL 2): 2 patients | Time on study treatment, median ([3]; patients with stable disease): 4 21‐day cycles | Time on study treatment, range ([3]; patients with stable disease): 2–12 cycles | % of dose by glucuronidation (UGT1A1 and UGT2B7), clinical mass balance [4]: 41.4% | % of dose by methylation, clinical mass balance [4]: 1.9% | Total administered belinostat excreted unchanged in the urine [4]: up to 2% | Patients who experienced DLT ([5]; at 1200 mg/m^2/day): 3 of 5 | Recommended phase 2 dose ([5]; days 1–5 of a 21‐day cycle): 1000 mg/m^2/day | MTD (not reached at highest dose tested) [6]: ≥ 1400 mg/m^2/day | MTD (not reached) [7]: ≥ 2000 mg/m^2/day

O=C(/C=C/c1cccc(S(=O)(=O)Nc2ccccc2)c1)NO[C@@H]1O[C@H](C(=O)O)[C@@H](O)[C@H](O)[C@H]1O [Belinostat glucuronide, belinostat glucuronide]
Metabolic ratio of AUC0–inf, metabolite/belinostat [1, 15]: 21.8 (1.63) ^d | Metabolic ratio of Cmax, metabolite/belinostat [1, 15]: 3.57(1.47) ^c | Metabolic ratio of AUC0–inf, metabolite/belinostat ([1]; normal liver function (n = 14)): 18.7 (1.63) | Metabolic ratio of Cmax, metabolite/belinostat ([1]; normal liver function (n = 14)): 3.78 (1.47) | Metabolic ratio of AUC0–inf, metabolite/belinostat [1, 16]: 17.7 (1.91) | Metabolic ratio of Cmax, metabolite/belinostat [1, 16]: 2.85 (1.51)

— PMC6848909 (British Journal of Clinical Pharmacology, 2019)
